Measurements taken from ChEMBL document CHEMBL1136012, “Synthesis and structure-activity relationships of novel 7-substituted 1,4-dihydro-4-oxo-1-(2-thiazolyl)-1,8-naphthyridine-3-carboxylic acids as antitumor agents. Part 1” (J Med Chem, 2002).
In brackets after ≈: the same amount, converted by molar mass.

Tests used:
P388 [1] = test: Cytotoxic activity of compound against Murine P388 Leukemia; format: functional, cell-based, Mus musculus
Outline: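 Murine P388 cells were cultured in EMEM with 10% FBS, 2 mM glutamine, 50 units/mL penicillin and 50 μg/mL streptomycin. They were seeded at (1–2) × 10^4 cells/mL without preincubation and exposed to varying concentrations for 72 h at 37 °C, 5% CO2. MTT was then added for 4 h, formazan dissolved in DMSO and read at 570/690 nm.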

A-427 = test: Cytotoxic activity of compound against A-427 lung human tumor cell line; format: functional, cell-based
Outline: (§1)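 Cells were kept in EMEM with 10% FBS, 2 mM glutamine, NEAA and 1 mM sodium pyruvate. They were seeded at (1–2) × 10^4 cells/mL and preincubated for 24 h. They were then exposed to graded concentrations for 72 h at 37 °C in 5% CO2. MTT was added for a further 4 h and the formazan dissolved in DMSO, with absorbance at 570/690 nm.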

[2] = Cytotoxic activity of compound against AZ-521 stomach human tumor cell line; format: functional
Outline: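 AZ-521 cells were grown in EMEM with 10% FBS, 2 mM glutamine and NEAA. They were plated at (1–2) × 10^4 cells/mL and preincubated for 24 h, then treated with a range of concentrations for 72 h at 37 °C, 5% CO2. After a 4 h MTT step, the formazan was dissolved in DMSO and read at 570 nm (reference 690 nm).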

G-361 = test: Cytotoxic activity of compound against G-361 melanoma human tumor cell line; format: functional, cell-based
Outline: (§2)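 Culture was in McCoy's 5A with 10% FBS. Cells were seeded at (1–2) × 10^4 cells/mL, preincubated for 24 h, then incubated with various concentrations for 72 h at 37 °C under 5% CO2. MTT was added for 4 h and the formazan dissolved in DMSO, with A570 read against 690 nm.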

HT-29 = test: Cytotoxic activity of compound against HT-29 colon human tumor cell line; format: functional, cell-based; outline: as §2
P388 [3] = test: In vitro antitumor activity of compound against P388 leukemia cells at a dose of […] mg/kg; format: functional, Mus musculus; parameters: concentration or dose not given beside the values
P388 [4] = test: […] antitumor activity of compound against P388 leukemia cells at a dose of 3.13 mg/kg; format: functional, Mus musculus
Outline: (§3)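 In vivo study: BDF1 mice received 10^6 P388 leukemia cells ip as diluted ascites fluid. Test compounds were suspended in 0.4% CMC and given ip on days 1 and 5 after implantation, with seven mice per group. The endpoint is T/C% = median survival time of the treated group / median survival time of controls × 100.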

P388 [5] = test: […] antitumor activity of compound against P388 leukemia cells at a dose of 50 mg/kg; format: functional, Mus musculus; outline: as §3
[6] = Cytotoxic activity of compound against SCaBER bladder squamous human tumor cell line; format: functional, cell-based; outline: as §1
SK-OV-3 = test: Cytotoxic activity of compound against SK-OV-3 ovary human tumor cell line; format: functional, cell-based; settings: SK-OV-3, Female gonad
Outline: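 SK-OV-3 cells were maintained in McCoy's 5A with 15% FBS. After seeding at (1–2) × 10^4 cells/mL and 24 h preincubation, wells received graded concentrations for 72 h at 37 °C, 5% CO2. A 4 h MTT incubation followed, with DMSO solubilization and absorbance at 570/690 nm.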

P388 [7] = test: […] antitumor activity of compound against P388 leukemia cells at a dose of 6.25 mg/kg; format: functional; outline: as §3
DNA topoisomerase II = DNA topoisomerase II (Homo sapiens, UniProt P11388+Q02880); test: Inhibitory activity in a DNA cleavage assay using HeLa DNA topoisomerase II yielding its effective concentration; format: protein assay
P388 [8] = test: […] antitumor activity f compound against P388 leukemia cells at a dose of […] mg/kg; format: functional, Mus musculus
[9] = Mus musculus, P388, read-out: IC50

Q: Which IC50 (P388 [1]; [9]) does the source give for `COc1ccccc1N1CCN(c2nc3c(cc2F)c(=O)c(C(=O)O)cn3-c2nccs2)CC1.Cl` here?
A: > 1 µg/mL

Q: For `CO[C@H]1CN(c2nc3c(cc2F)c(=O)c(C(=O)O)cn3-c2nccs2)C[C@@H]1N.Cl` (stereo in doubt; 43j), which IC50 (A-427) is on record?
A: 0.42 µg/mL

Q: What about the IC50 [2] of the same compound?
A: 0.58 µg/mL

Q: And the IC50 (G-361)?
A: 0.4 µg/mL

Q: What about the IC50 (HT-29) of the same compound?
A: 2.1 µg/mL

Q: And the IC50 (P388 [1]; [9])?
A: 0.038 µg/mL

Q: And the T/C (P388 [3])?
A: 238%

Q: And the T/C (P388 [4])?
A: 138%

Q: And the T/C (P388 [5])?
A: >375%

Q: What about the IC50 [6] of the same compound?
A: 0.78 µg/mL

Q: And the IC50 (SK-OV-3)?
A: 1.1 µg/mL

Q: For `Cl.NC1CCN(c2nc3c(cc2F)c(=O)c(C(=O)O)cn3C2CC2)C1` (stereo unspecified), which IC50 (P388 [1]; [9]) is on record?
A: 7.9 µg/mL

Q: With CISPLATIN [listing 1 of 2 here] as the compound, how does the T/C (P388 [4]; Mus musculus) read?
A: 239%

Q: What about the T/C (P388 [7]; Mus musculus) of the same compound?
A: 290%

Q: For `Cl.NC1CCN(c2nc3c(cc2F)c(=O)c(C(=O)O)cn3-c2ccno2)C1` (stereo unspecified), which IC50 (P388 [1]; [9]) is on record?
A: 9.4 µg/mL

Q: For `Cc1nc(-n2cc(C(=O)O)c(=O)c3cc(F)c(N4CCC(N)C4)nc32)sc1C.Cl` (stereo unspecified), which IC50 (P388 [1]; [9]) is on record?
A: 0.18 µg/mL

Q: Which IC50 (P388 [1]; [9]) does the source give for `Cc1cnc(-n2cc(C(=O)O)c(=O)c3cc(F)c(N4CCC(N)C4)nc32)s1.Cl` (stereo unspecified) here?
A: 0.26 µg/mL

Q: With `Cl.O=C(O)c1cn(-c2nccs2)c2nc(O)c(F)cc2c1=O` as the compound, how does the IC50 (P388 [1]; [9]) read?
A: > 10 µg/mL

Q: For `CN1CC=C2CN(c3nc4c(cc3F)c(=O)c(C(=O)O)cn4-c3nccs3)CC21.Cl` (stereo unspecified), which IC50 (P388 [1]; [9]) is on record?
A: 0.038 µg/mL

Q: For `Cl.Cn1nccc1-n1cc(C(=O)O)c(=O)c2cc(F)c(N3CCC(N)C3)nc21` (stereo unspecified), which IC50 (P388 [1]; [9]) is on record?
A: > 10 µg/mL

Q: For `C[C@@H]1CN(c2nc3c(cc2F)c(=O)c(C(=O)O)cn3-c2nccs2)C[C@@H]1N.Cl`, which IC50 (P388 [1]; [9]) is on record?
A: 0.057 µg/mL

Q: With `Cl.O=C(O)c1cn(-c2nccs2)c2nc(N3CC[C@@H](O)C3)c(F)cc2c1=O` as the compound, how does the IC50 (P388 [1]; [9]) read?
A: 0.065 µg/mL

Q: Which IC50 (P388 [1]; [9]) does the source give for `Cl.NC1CCN(c2cc3c(cn2)c(=O)c(C(=O)O)cn3-c2nccs2)C1` (stereo unspecified) here?
A: > 1 µg/mL

Q: Which IC50 (P388 [1]; [9]) does the source give for `COc1cccc2c1C(=O)c1c(O)c3c(c(O)c1C2=O)C[C@@](O)(C(=O)CO)C[C@@H]3O[C@H]1C[C@H](N)[C@H](O)[C@H](C)O1` [DOXORUBICIN] here?
A: 0.004 µg/mL (≈ 0.00736 µM)

Q: What about the T/C (P388 [4]) of the same compound?
A: 235%

Q: What about the T/C (P388 [7]) of the same compound?
A: 293%

Q: With `Cl.NC1CCN(c2nc3c(cc2F)c(=O)c(C(=O)O)cn3-c2nncs2)C1` (stereo unspecified) as the compound, how does the IC50 (P388 [1]; [9]) read?
A: 5.5 µg/mL

Q: Which IC50 (A-427) does the source give for `Cl.NC1CCN(c2nc3c(cc2F)c(=O)c(C(=O)O)cn3-c2nccs2)C1` (stereo unspecified) here?
A: 0.22 µg/mL

Q: What about the IC50 [2] of the same compound?
A: 0.35 µg/mL

Q: What about the IC50 (DNA topoisomerase II) of the same compound?
A: > 200 µg/mL

Q: And the IC50 (G-361)?
A: 0.39 µg/mL

Q: And the IC50 (HT-29)?
A: 1.2 µg/mL

Q: What about the IC50 (P388 [1]; [9]) of the same compound?
A: 0.021 µg/mL

Q: What about the T/C (P388 [3]) of the same compound?
A: 213%

Q: What about the T/C (P388 [4]) of the same compound?
A: 150%

Q: What about the T/C (P388 [5]) of the same compound?
A: >375%

Q: What about the IC50 [6] of the same compound?
A: 0.34 µg/mL

Q: And the IC50 (SK-OV-3)?
A: 0.93 µg/mL

Q: With `Cl.NC1CCN(c2c(F)cc3c(=O)c(C(=O)O)cn(-c4nccs4)c3c2F)C1` (stereo unspecified) as the compound, how does the IC50 (P388 [1]; [9]) read?
A: 55 µg/mL

Q: Which IC50 (P388 [1]; [9]) does the source give for `Cl.NC1CCN(c2cc3c(cc2F)c(=O)c(C(=O)O)cn3-c2nccs2)C1` (stereo unspecified) here?
A: > 10 µg/mL

Q: With `Cl.NCC1CN(c2nc3c(cc2F)c(=O)c(C(=O)O)cn3-c2nccs2)CCO1` (stereo unspecified) as the compound, how does the IC50 (P388 [1]; [9]) read?
A: 1.73 µg/mL

Q: For `Cl.O=C(O)c1cn(-c2nccs2)c2nc(-n3ccnc3)c(F)cc2c1=O`, which IC50 (P388 [1]; [9]) is on record?
A: > 10 µg/mL

Q: Which IC50 (P388 [1]; [9]) does the source give for `Cl.NC1CCN(c2nc3c(cc2F)c(=O)c(C(=O)O)cn3-c2ccccc2)C1` (stereo unspecified) here?
A: 2.4 µg/mL

Q: Which IC50 (P388 [1]; [9]) does the source give for `CC(C)(C)c1csc(-n2cc(C(=O)O)c(=O)c3cc(F)c(N4CCC(N)C4)nc32)n1.Cl` (stereo unspecified) here?
A: 0.88 µg/mL

Q: What does the source list for `CC1(N)CCN(c2nc3c(cc2F)c(=O)c(C(=O)O)cn3-c2nccs2)C1.Cl` (stereo unspecified)?
A: IC50 (P388 [1]; [9]): 0.026 µg/mL; T/C (P388 [3]): 213%; T/C (P388 [4]): 138%; T/C (P388 [5]): >375%

Q: For `Cl.O=C(O)c1cn(-c2nccs2)c2nc(N3CCC(O)C3)c(F)cc2c1=O` (stereo unspecified), which IC50 (P388 [1]; [9]) is on record?
A: 0.036 µg/mL

Q: What about the T/C (P388 [8]) of the same compound?
A: 175%

Q: And the T/C (P388 [4])?
A: 138%

Q: What about the T/C (P388 [5]) of the same compound?
A: 225%

Q: For `Cl.O=C(O)c1cn(-c2nccs2)c2nc(N3CC4NCCOC4C3)c(F)cc2c1=O` (stereo unspecified), which IC50 (P388 [1]; [9]) is on record?
A: > 1 µg/mL

Q: For `COc1cc([C@@H]2c3cc4c(cc3[C@@H](O[C@@H]3O[C@@H]5CO[C@@H](C)O[C@H]5[C@H](O)[C@H]3O)[C@H]3COC(=O)[C@H]23)OCO4)cc(OC)c1O` [ETOPOSIDE], which IC50 (A-427) is on record?
A: 0.095 µg/mL (≈ 0.161 µM)

Q: And the IC50 [2]?
A: 0.08 µg/mL (≈ 0.136 µM)

Q: And the IC50 (G-361)?
A: 0.28 µg/mL (≈ 0.476 µM)

Q: What about the IC50 (P388 [1]; [9]) of the same compound?
A: 0.0085 µg/mL (≈ 0.0144 µM)

Q: What about the T/C (P388 [3]) of the same compound?
A: 250%

Q: And the T/C (P388 [4])?
A: 175%

Q: What about the T/C (P388 [5]) of the same compound?
A: >375%

Q: And the IC50 [6]?
A: 0.31 µg/mL (≈ 0.527 µM)

Q: And the IC50 (SK-OV-3)?
A: 0.95 µg/mL (≈ 1.61 µM)

Q: With `Cl.NC1CCN(c2nc3c(cc2F)c(=O)c(C(=O)O)cn3Cc2nccs2)C1` (stereo unspecified) as the compound, how does the IC50 (P388 [1]; [9]) read?
A: > 10 µg/mL

Q: For CISPLATIN [listing 2 of 2 here], which IC50 (P388 [1]; p388) is on record?
A: 0.011 µg/mL

Q: With `Cl.O=C(O)c1cn(-c2nccs2)c2nc(N3C[C@@H]4CCCN[C@@H]4C3)c(F)cc2c1=O` as the compound, how does the IC50 (P388 [1]; [9]) read?
A: 0.304 µg/mL

Q: Which IC50 (P388 [1]; [9]) does the source give for `Cl.NC1(CO)CCN(c2nc3c(cc2F)c(=O)c(C(=O)O)cn3-c2nccs2)C1` (stereo unspecified) here?
A: 0.084 µg/mL
